Key:
[1] = Acrylamide quenching of BclXL intrinsic fluorescence; type: physicochemical; conditions: 5μM BclXL, excess acrylamide, 25 °C
In short: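 Intrinsic fluorescence quenching: 5 μM His-tagged full-length human BclXL with excess acrylamide in 50 mM acetate (pH 4), phosphate (pH 6), Tris (pH 8) or CAPS (pH 10). 25 °C, 10-mm cuvette; excitation 290 nm; emission 300–500 nm; 2.5-nm bandwidths. […] Q = (Φo−Φ)/Φo × 100% from integrated spectral areas. At least three repeats.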

Far-UV CD of BclXL = type: physicochemical; conditions: 5μM BclXL, 25°C
In short: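 Far-UV spectra of 5 μM full-length human BclXL in 50 mM acetate (pH 4), phosphate (pH 6), Tris (pH 8) or CAPS (pH 10). 25 °C; 2-mm quartz cuvette; 190–250 nm; 2-nm slit; 10 nm/min scan. Buffer reference spectra subtracted. At least three repeats.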

Substance: full-length BclXL: Full-length human BclXL (residues 1-233), N-terminal His-tag, expressed in Escherichia coli
- fluorescence quenching by acrylamide vs pH [1]: optimal quenching occurs at pH 6
- intensity of far-UV spectrum (Far-UV CD of BclXL; pH 4-10): steadily increases with increasing pH
- far-UV CD band, first (Far-UV CD of BclXL; all pH conditions): around 208 nm
- far-UV CD band, second (Far-UV CD of BclXL; all pH conditions): ~222 nm

Reference: paper PMC3483416 (Archives of biochemistry and biophysics, 2012)
